Test results reported in ChEMBL document CHEMBL4229364, “Structure-activity relationships of 2, 4-disubstituted pyrimidines as dual ERα/VEGFR-2 ligands with anti-breast cancer activity” (Eur J Med Chem, 2018).
The source made the active and inactive calls. No cut-off for these calls is given here.

Test system: MCF7
Assay: Induction of apoptosis in human MCF7 cells assessed as necrtotic cells at 1 uM after 24 hrs by Annexin V-FITC/propidium iodide staining based flow cytometry (reference value: 2.05%)
Type: functional
Settings: not given

SMILES	Activity [%]
Oc1ccc(-c2nc(Cl)c(-c3ccccc3)c(Oc3ccc(OCCN4CCCC4)cc3)n2)cc1	0.9

Test system: MCF7
Assay: Induction of apoptosis in human MCF7 cells assessed as live cells at 0.5 uM after 24 hrs by Annexin V-FITC/propidium iodide staining based flow cytometry (reference value: 87.5%)
Type: functional
Settings: not given

SMILES	Activity [%]
Oc1ccc(-c2nc(Cl)c(-c3ccccc3)c(Oc3ccc(OCCN4CCCC4)cc3)n2)cc1	75.5

Test system: MDA-MB-231
Assay: Antiproliferative activity against human MDA-MB-231 cells after 48 hrs by MTT assay
Type: functional, cell-based
Settings: not given
Procedure, shortened: (§1)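 MTT assay. Cells were grown in RPMI1640 with 10% FBS and penicillin/streptomycin at 37°C, 5% CO2, seeded at 1×10^5/mL and rested 24 h. Compound was added at 4×10^-5 to 1×10^-6 mol/L for 48 h; controls received 1% DMSO. MTT (5 mg/mL) was added for 4 h in the dark and the formazan dissolved in DMSO. A490 was read and IC50 derived.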

SMILES	Activity
Oc1ccc(-c2nc(Cl)c(-c3ccccc3)c(Oc3ccc(OCCN4CCCC4)cc3)n2)cc1	Dose-dependent effect

Same assay, conditions: MDA-MB-231, 48 h

IC50 [µM]	SMILES
3.81	Oc1ccc(-c2nc(Cl)c(-c3ccccc3)c(Oc3ccc(OCCN4CCCC4)cc3)n2)cc1

Molecular target: Mitogen-activated protein kinase; ERK1/ERK2 (Homo sapiens) (UniProt P27361+P28482)
Assay: Inhibition of ERK1/ERK2 phosphorylation in human MCF7 cells at 0.5 uM after 24 hrs by Western blot analysis
Type: cell-based
Settings: not given

Sequence of Mitogen-activated protein kinase; ERK1/ERK2 (Homo sapiens) (P27361 whole entry, looked up): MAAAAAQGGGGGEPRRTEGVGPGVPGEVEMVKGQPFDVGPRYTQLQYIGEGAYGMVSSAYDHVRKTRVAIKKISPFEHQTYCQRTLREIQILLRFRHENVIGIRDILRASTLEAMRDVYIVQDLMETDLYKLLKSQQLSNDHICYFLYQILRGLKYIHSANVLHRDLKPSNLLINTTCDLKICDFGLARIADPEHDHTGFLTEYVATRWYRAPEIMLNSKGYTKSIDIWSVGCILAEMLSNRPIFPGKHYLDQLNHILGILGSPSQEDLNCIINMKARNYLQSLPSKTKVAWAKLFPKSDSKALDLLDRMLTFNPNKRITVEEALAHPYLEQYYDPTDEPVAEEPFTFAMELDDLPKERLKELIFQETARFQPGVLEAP
Sequence of Mitogen-activated protein kinase; ERK1/ERK2 (Homo sapiens) (P28482 whole entry, looked up): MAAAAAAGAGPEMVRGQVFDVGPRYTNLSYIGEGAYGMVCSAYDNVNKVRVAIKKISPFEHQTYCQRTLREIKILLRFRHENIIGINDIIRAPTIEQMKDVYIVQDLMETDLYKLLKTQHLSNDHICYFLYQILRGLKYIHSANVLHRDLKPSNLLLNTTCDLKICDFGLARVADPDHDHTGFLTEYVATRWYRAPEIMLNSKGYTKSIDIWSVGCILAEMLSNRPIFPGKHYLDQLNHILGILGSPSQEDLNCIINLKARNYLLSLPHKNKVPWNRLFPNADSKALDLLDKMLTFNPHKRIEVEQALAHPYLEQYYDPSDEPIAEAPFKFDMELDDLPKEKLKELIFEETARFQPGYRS

inhibition	SMILES
Active	Oc1ccc(-c2nc(Cl)c(-c3ccccc3)c(Oc3ccc(OCCN4CCCC4)cc3)n2)cc1

Test system: MCF7
Assay: Antimigratory activity against human MCF7 cells at 0.5 to 1 uM after 48 hrs by crystal violet staining based microscopic method
Type: functional, cell-based
Settings: not given
Procedure, shortened: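 Transwell assay on Matrigel-coated membranes, 5×10^4 cells per well. Cells were treated at plating. After 24 h the invading cells were fixed, with 48 h seeding. Cells were stained with crystal violet (0.1% in 20% methanol) and counted by microscopy. Treatments were 0.5 and 1 µM, with DMSO as vehicle control.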

SMILES	Activity
Oc1ccc(-c2nc(Cl)c(-c3ccccc3)c(Oc3ccc(OCCN4CCCC4)cc3)n2)cc1	Active

Test system: MCF7
Assay: Induction of apoptosis in human MCF7 cells assessed as early apoptotic cells at 0.5 uM after 24 hrs by Annexin V-FITC/propidium iodide staining based flow cytometry (reference value: 4.46%)
Type: functional
Settings: not given

SMILES	Activity [%]
Oc1ccc(-c2nc(Cl)c(-c3ccccc3)c(Oc3ccc(OCCN4CCCC4)cc3)n2)cc1	8.89

Test system: Chorioallantoic membrane
Assay: In vivo antiangiogenic activity in chicken egg chorioallantoic membrane after 72 hrs
Type: functional, organism-based
Settings: Gallus gallus
Procedure, shortened: (§2)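 Chick CAM assay. Fertilized eggs were incubated 7 days at 37°C, then a window of about 1 cm² was opened in the shell. […] Eggs were incubated a further 72 h at 37°C and 60% humidity. CAM was fixed in acetone/ethanol for 10 min and vessels imaged.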

SMILES	Activity
Oc1ccc(-c2nc(Cl)c(-c3ccccc3)c(Oc3ccc(OCCN4CCCC4)cc3)n2)cc1	Dose-dependent effect

Test system: Chorioallantoic membrane
Assay: In vivo antiangiogenic activity in chicken egg chorioallantoic membrane at 1 uM after 72 hrs
Type: functional, organism-based
Settings: Gallus gallus
Procedure, shortened: as §2

SMILES	Activity
CCN(CC)CCNC(=O)c1c(C)[nH]c(/C=C2\C(=O)Nc3ccc(F)cc32)c1C [SUNITINIB]	Active

Test system: MCF7
Assay: Induction of apoptosis in human MCF7 cells assessed as late apoptotic cells at 0.5 uM after 24 hrs by Annexin V-FITC/propidium iodide staining based flow cytometry (reference value: 6.01%)
Type: functional
Settings: not given

SMILES	Activity [%]
Oc1ccc(-c2nc(Cl)c(-c3ccccc3)c(Oc3ccc(OCCN4CCCC4)cc3)n2)cc1	14.5

Molecular target: T1, Vascular endothelial growth factor receptor 2 (Homo sapiens, UniProt P35968)
Assay: Inhibition of VEGFR2 (unknown origin) using TK substrate after 1 hr by HTRF assay
Settings: not given

T1 sequence (P35968 whole entry): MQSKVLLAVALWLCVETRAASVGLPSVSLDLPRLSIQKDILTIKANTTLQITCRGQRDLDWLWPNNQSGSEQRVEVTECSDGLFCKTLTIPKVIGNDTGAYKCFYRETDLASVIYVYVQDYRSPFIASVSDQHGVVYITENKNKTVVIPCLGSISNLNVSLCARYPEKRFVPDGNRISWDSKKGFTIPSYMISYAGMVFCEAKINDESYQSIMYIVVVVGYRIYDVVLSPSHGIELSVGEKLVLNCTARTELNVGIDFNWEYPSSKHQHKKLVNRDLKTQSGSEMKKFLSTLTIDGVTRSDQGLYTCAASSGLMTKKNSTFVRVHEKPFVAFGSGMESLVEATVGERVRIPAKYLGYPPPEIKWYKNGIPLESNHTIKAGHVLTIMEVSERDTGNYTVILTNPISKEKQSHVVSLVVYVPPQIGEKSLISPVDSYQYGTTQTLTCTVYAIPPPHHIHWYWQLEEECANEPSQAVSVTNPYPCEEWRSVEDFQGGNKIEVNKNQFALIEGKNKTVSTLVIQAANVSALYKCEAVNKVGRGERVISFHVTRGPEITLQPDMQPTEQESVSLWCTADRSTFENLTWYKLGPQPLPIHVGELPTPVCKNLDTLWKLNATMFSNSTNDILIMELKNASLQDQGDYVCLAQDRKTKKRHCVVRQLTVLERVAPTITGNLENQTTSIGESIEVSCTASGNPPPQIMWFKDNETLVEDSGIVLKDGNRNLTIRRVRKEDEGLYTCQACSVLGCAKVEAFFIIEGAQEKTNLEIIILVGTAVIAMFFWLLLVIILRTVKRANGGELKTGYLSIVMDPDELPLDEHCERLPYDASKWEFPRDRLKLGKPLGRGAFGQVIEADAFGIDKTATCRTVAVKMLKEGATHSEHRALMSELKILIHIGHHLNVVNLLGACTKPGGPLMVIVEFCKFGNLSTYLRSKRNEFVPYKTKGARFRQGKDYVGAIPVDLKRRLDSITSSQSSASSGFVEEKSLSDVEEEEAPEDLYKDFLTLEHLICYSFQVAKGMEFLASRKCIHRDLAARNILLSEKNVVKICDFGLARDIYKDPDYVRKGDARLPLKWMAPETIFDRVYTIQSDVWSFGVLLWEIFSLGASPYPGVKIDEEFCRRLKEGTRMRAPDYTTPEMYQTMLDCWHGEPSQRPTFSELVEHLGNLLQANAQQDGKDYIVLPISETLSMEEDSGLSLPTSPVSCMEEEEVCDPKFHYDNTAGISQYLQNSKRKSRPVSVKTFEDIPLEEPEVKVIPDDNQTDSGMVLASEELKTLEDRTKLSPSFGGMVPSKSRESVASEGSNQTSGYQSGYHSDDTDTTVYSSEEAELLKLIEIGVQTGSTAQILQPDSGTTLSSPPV

IC50 [µM]	SMILES
> 1	CCN(CC)CCOc1ccc(Oc2nc(-c3ccc(OC)cc3)nc(Cl)c2-c2ccccc2)cc1
0.085	Oc1ccc(-c2nc(Cl)c(-c3ccccc3)c(Oc3ccc(OCCN4CCCC4)cc3)n2)cc1

Molecular target: T1, Vascular endothelial growth factor receptor 2
Settings: HUVEC, at 1 µM

inhibition	SMILES
Active	Oc1ccc(-c2nc(Cl)c(-c3ccccc3)c(Oc3ccc(OCCN4CCCC4)cc3)n2)cc1

Molecular target: T2, Estrogen receptor (Homo sapiens) (UniProt P03372)
T2 sequence (whole entry): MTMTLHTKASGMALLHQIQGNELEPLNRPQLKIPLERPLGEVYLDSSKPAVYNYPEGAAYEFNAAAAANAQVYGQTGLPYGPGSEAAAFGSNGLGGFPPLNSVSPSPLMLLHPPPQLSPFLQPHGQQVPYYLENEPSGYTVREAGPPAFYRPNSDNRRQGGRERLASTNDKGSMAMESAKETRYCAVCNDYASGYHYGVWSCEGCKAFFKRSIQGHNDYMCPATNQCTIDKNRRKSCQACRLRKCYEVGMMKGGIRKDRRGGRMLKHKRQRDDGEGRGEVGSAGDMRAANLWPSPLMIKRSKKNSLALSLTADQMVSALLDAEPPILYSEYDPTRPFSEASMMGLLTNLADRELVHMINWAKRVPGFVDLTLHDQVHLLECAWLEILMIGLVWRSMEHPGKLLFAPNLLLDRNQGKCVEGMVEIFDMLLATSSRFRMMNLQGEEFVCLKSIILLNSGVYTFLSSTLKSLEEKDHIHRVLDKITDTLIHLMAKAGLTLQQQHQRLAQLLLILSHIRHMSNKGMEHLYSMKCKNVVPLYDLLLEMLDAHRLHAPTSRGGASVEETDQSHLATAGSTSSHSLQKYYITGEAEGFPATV
Assay: Antagonist activity at ERalpha in human MCF7 cells assessed as reduction in E2-induced progesterone receptor mRNA level at 0.4 uM by RT-PCR method
Type: cell-based
Settings: not given
Procedure, shortened: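 Quantitative RT-PCR of progesterone receptor mRNA in MCF-7 cells. RNA was reverse transcribed to cDNA and amplified with SYBR Green: 95°C 2 min, then 40 cycles of 95°C 10 s, 60°C 30 s, 95°C 10 s. Signal was normalized to GAPDH and quantified by ΔΔCT. Values are mean ± SD, n=3, compared against the E2 group.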

inhibition	SMILES
Active	Oc1ccc(-c2nc(Cl)c(-c3ccccc3)c(Oc3ccc(OCCN4CCCC4)cc3)n2)cc1

Test system: T47D
Assay: Antiproliferative activity against human T47D cells after 48 hrs by MTT assay
Type: functional, cell-based
Settings: not given
Procedure, shortened: as §1

IC50 [µM]	SMILES	Activity
2.73	Oc1ccc(-c2nc(Cl)c(-c3ccccc3)c(Oc3ccc(OCCN4CCCC4)cc3)n2)cc1	Dose-dependent effect

Molecular target: T3, Estrogen receptor (Homo sapiens, UniProt P03372)
T3 sequence (P03372 whole entry): T2 sequence (whole entry)
Assay: Displacement of Fluormone ES2 Green from full length human ER-alpha expressed in insect cells after 2 hrs by fluorescence polarization assay
Settings: not given

IC50 [µM]	SMILES
1.64	Oc1ccc(-c2nc(Cl)c(-c3ccccc3)c(Oc3ccc(OCCN4CCCC4)cc3)n2)cc1

Test system: Ishikawa
Assay: Antiproliferative activity against human Ishikawa cells after 48 hrs by MTT assay
Type: functional, cell-based
Settings: not given
Procedure, shortened: as §1

SMILES	IC50 [µM]
CCN(CC)CCOc1ccc(Oc2nc(-c3ccc(OC)cc3)nc(Cl)c2-c2ccccc2)cc1	23.5
Oc1ccc(-c2nc(Cl)c(-c3ccccc3)c(Oc3ccc(OCCN4CCCC4)cc3)n2)cc1	5.93

Test system: MCF7
Assay: Induction of apoptosis in human MCF7 cells assessed as necrtotic cells at 0.5 uM after 24 hrs by Annexin V-FITC/propidium iodide staining based flow cytometry (reference value: 2.05%)
Type: functional
Settings: not given

SMILES	Activity [%]
Oc1ccc(-c2nc(Cl)c(-c3ccccc3)c(Oc3ccc(OCCN4CCCC4)cc3)n2)cc1	1.11

Test system: MCF7
Assay: Induction of apoptosis in human MCF7 cells assessed as early apoptotic cells at 1 uM after 24 hrs by Annexin V-FITC/propidium iodide staining based flow cytometry (reference value: 4.46%)
Type: functional
Settings: not given

SMILES	Activity [%]
Oc1ccc(-c2nc(Cl)c(-c3ccccc3)c(Oc3ccc(OCCN4CCCC4)cc3)n2)cc1	5.49

Test system: MCF7
Assay: Potency index, ratio of raloxifene IC50 to compound IC50 for antiproliferative activity against human MCF7 cells
Type: functional
Settings: not given
Procedure, shortened: (§3)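 Potency index is the reference drug's MCF-7 MTT IC50 divided by the compound's IC50. Reference drugs were tamoxifen or raloxifene. Cells received 48 h exposure over 4×10^-5 to 1×10^-6 mol/L with a 1% DMSO control, then A490 readout.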

SMILES	Ratio IC50
Oc1ccc(-c2nc(Cl)c(-c3ccccc3)c(Oc3ccc(OCCN4CCCC4)cc3)n2)cc1	16

Test system: MCF7
Assay: Effect on total RAF1 protein expression in human MCF7 cells at 0.5 uM after 24 hrs by Western blot analysis
Type: ADME, cell-based
Settings: mcf7, 24 h

SMILES	Activity
Oc1ccc(-c2nc(Cl)c(-c3ccccc3)c(Oc3ccc(OCCN4CCCC4)cc3)n2)cc1	Non-Toxic

Test system: MCF7
Assay: Induction of apoptosis in human MCF7 cells assessed as late apoptotic cells at 1 uM after 24 hrs by Annexin V-FITC/propidium iodide staining based flow cytometry (reference value: 6.01%)
Type: functional
Settings: not given

SMILES	Activity [%]
Oc1ccc(-c2nc(Cl)c(-c3ccccc3)c(Oc3ccc(OCCN4CCCC4)cc3)n2)cc1	28

Test system: MCF7
Assay: Induction of apoptosis in human MCF7 cells assessed as live cells at 1 uM after 24 hrs by Annexin V-FITC/propidium iodide staining based flow cytometry (reference value: 87.5%)
Type: functional
Settings: not given

SMILES	Activity [%]
Oc1ccc(-c2nc(Cl)c(-c3ccccc3)c(Oc3ccc(OCCN4CCCC4)cc3)n2)cc1	65.7

Test system: MCF7
Assay: Antiproliferative activity against human MCF7 cells after 48 hrs by MTT assay
Type: functional, cell-based
Settings: MCF7, 48 h
Procedure, shortened: as §1

IC50 [µM]	SMILES
> 40	CCN(CC)CCOc1ccc(Oc2nc(-c3ccc(OC)cc3)nc(Cl)c2-c2ccccc2)cc1
0.81	Oc1ccc(-c2nc(Cl)c(-c3ccccc3)c(Oc3ccc(OCCN4CCCC4)cc3)n2)cc1

Molecular target: T1, Vascular endothelial growth factor receptor 2
Settings: at 10 µM

inhibition [%]	SMILES
60.2	CCN(CC)CCOc1ccc(Oc2nc(-c3ccc(OC)cc3)nc(Cl)c2-c2ccccc2)cc1
91.1	Oc1ccc(-c2nc(Cl)c(-c3ccccc3)c(Oc3ccc(OCCN4CCCC4)cc3)n2)cc1

Test system: HUVEC
Assay: Antiproliferative activity against HUVEC after 48 hrs by MTT assay
Type: functional, cell-based
Settings: Homo sapiens
Procedure, shortened: as §1

SMILES	IC50 [µM]
CCN(CC)CCOc1ccc(Oc2nc(-c3ccc(OC)cc3)nc(Cl)c2-c2ccccc2)cc1	15.1
CCN(CC)CCNC(=O)c1c(C)[nH]c(/C=C2\C(=O)Nc3ccc(F)cc32)c1C [SUNITINIB]	6.36
Oc1ccc(-c2nc(Cl)c(-c3ccccc3)c(Oc3ccc(OCCN4CCCC4)cc3)n2)cc1	4.57

Test system: MCF7
Assay: Induction of apoptosis in human MCF7 cells after 24 hrs by Annexin V-FITC/propidium iodide staining based flow cytometry
Type: functional, cell-based
Settings: not given

SMILES	Activity
Oc1ccc(-c2nc(Cl)c(-c3ccccc3)c(Oc3ccc(OCCN4CCCC4)cc3)n2)cc1	Dose-dependent effect

Test system: MCF7
Assay: Potency index, ratio of tamoxifen IC50 to compound IC50 for antiproliferative activity against human MCF7 cells
Type: functional
Settings: not given
Procedure, shortened: as §3

SMILES	Ratio IC50
Oc1ccc(-c2nc(Cl)c(-c3ccccc3)c(Oc3ccc(OCCN4CCCC4)cc3)n2)cc1	19 - 20

Molecular target: RAF proto-oncogene serine/threonine-protein kinase (Homo sapiens) (UniProt P04049)
Assay: Inhibition of RAF1 phosphorylation in human MCF7 cells at 0.5 uM after 24 hrs by Western blot analysis
Type: cell-based
Settings: not given

Sequence of RAF proto-oncogene serine/threonine-protein kinase (Homo sapiens) (P04049 whole entry): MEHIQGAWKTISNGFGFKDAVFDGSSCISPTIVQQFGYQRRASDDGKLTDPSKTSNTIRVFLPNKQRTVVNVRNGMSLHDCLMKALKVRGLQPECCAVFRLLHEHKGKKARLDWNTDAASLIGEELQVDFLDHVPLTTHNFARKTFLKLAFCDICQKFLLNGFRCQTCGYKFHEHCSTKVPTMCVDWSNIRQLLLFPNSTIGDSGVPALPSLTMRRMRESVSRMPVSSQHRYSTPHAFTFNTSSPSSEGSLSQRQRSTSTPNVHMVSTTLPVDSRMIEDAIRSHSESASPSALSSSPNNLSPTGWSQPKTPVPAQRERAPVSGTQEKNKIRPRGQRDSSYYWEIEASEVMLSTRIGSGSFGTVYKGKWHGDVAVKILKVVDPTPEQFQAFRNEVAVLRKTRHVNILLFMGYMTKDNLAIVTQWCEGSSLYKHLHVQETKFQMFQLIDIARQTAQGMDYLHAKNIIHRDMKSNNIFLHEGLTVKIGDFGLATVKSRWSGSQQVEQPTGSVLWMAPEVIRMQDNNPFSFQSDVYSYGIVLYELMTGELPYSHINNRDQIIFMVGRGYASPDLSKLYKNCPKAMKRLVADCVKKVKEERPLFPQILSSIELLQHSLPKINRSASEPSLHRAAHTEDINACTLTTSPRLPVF

inhibition	SMILES
Active	Oc1ccc(-c2nc(Cl)c(-c3ccccc3)c(Oc3ccc(OCCN4CCCC4)cc3)n2)cc1
